Data published in the RNAGym collection of RNA variant scans (doi:10.1126/science.aae0568).
Fewer inactive variants are shown than the library holds.

B1: tRNA (parent)
chain: GUUCCGUUGGCGUAAUGGUAACGCGUCUCCCUCCUAAGGAGAAGACUGCGGGUUCGAGUCCCGUACGGAACG

Variants of: B1
Assay: yeast fitness relative to wild type (ratio to wild type); higher = fitter; tRNA-Arg(CCU), competitive growth, 37 C, YPD
Procedure, shortened: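 Changes in genotype frequencies gave Darwinian fitness relative to wild type. Frequencies were read by 100-nucleotide paired-end sequencing of gene amplicons before and after pooled Saccharomyces cerevisiae strains, carrying tRNA-Arg(CCU) gene variants at the native locus, were competed in YPD at 37°C for 24 hours in six replicates. A genotype was kept only with ≥ 100 starting reads, and estimates < 0.5 were set to 0.5.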

Variant	yeast fitness
GUUCCGUUGGCGUAAUGGUAACGCGUCUCCCACCUACGGAGCAGACUGAGGGAUCGAGUCCCGUACGGAACG [U32A A37C A42C C49A U53A]	≤ 0.5
GUUCCGUUGGCGUAAUGGUAACGCGUCUCCUCUCUAAGGAGAAGACUGCGGGUUCGAGUCCCGUACGGAACG [C31U U32C C33U]	0.667
GUUCCGUUGGCGUAAUGGUAACGCGUCUCCUUCCUAAGGAGAAGACUGCGGGUUCGAGUCCCGUACUGGACG [C31U G67U A69G]	0.747
GUUCCGUUGGCGUAAUGGUAACGCGUCUCCUUCCUAAGGAGAAGACCGCGGGUUCGAGUCCCAUACGGAACG [C31U U47C G63A]	0.687
GUUCCGUUGGCGUAAUGGUAACGCGUCUCCUUCCUAAGGAGAAGACAGCGUGUUCGAGUCCUGUACGGAACG [C31U U47A G51U C62U]	≤ 0.5
GUUCCGUUGGCGUAAUGGUAACGCGUCUCCCACAUAAGGAGAAGACUGCGGGUUCGAGUCCCGUACGGAACG [U32A C34A]	0.648
GUUCCGUUGGCGUAAUGGUAACGCGUCUCCCACUUAAGGAGAAGACUGCGGGUUCGAGUCCCGUACGGAACG [U32A C34U]	0.531
GUUCCGUUGGCGUAAUGGUAACGCGUCUCCUUCCUAAGGAGAAGACUCCGGGUUCGAGUCCCGUAUGGAACG [C31U G48C C66U]	0.741
GUUCCGUUGGCGUAAUGGUAACGCGUCUCCUUCCUAAGGAGAAGACUGCGGGUUCGAAUCCCGUCCGGAACG [C31U G58A A65C]	0.65
GUUCCGUUGGCGUAAUGGUAACGCGUCUCCUUCCUAAGGAGAAGACUGCGGGUUCGAGCCCCGUACGGAACG [C31U U59C]	1.02
GUUCCGUUGGCGUAAUGGUAACGCGUCUCCCACCUAAGGAGAGGACUGCGGGUUCGAGUCCCGGACGGAACG [U32A A43G U64G]	≤ 0.5
GUUCCGUUGGCGUAAUGGUAACGCGUCUCCUUCCUAAGGAGAAGACUGCGGGUCCGAGUCCCGUACGGAACG [C31U U54C]	0.82
GUUCCGUUGGCGUAAUGGUAACGCGUCUCCUUCCUAAGGAGAAGACUACGGGUUCGAGUCCCGUACGGUACG [C31U G48A A69U]	0.757
GUUCCGUUGGCGUAAUGGUAACGCGUCUCCCACCUAAGGAGAGGACUGCGGGUUCGAGUCUCGUACGGAACG [U32A A43G C61U]	≤ 0.5
GUUCCGUUGGCGUAAUGGUAACGCGUCUCCUUCCUAAGGAGAAGACUGCGGGAUCGAGACCCGUACGGAACG [C31U U53A U59A]	≤ 0.5
GUUCCGUUGGCGUAAUGGUAACGCGUCUCCCACGUAAGGAGAAGACUGCGGGUUGGAGUCCCGUACGAACCG [U32A C34G C55G G68A A70C]	≤ 0.5
GUUCCGUUGGCGUAAUGGUAACGCGUCUCCUUCCUAAGGAGAAGACUGCGGCUUCGAGUACCGUACGGAACG [C31U G52C C60A]	0.632
GUUCCGUUGGCGUAAUGGUAACGCGUCUCCUUCCUAAGGAGAAGACUGCGGGUUCGAGUCCCCUACGGAACG [C31U G63C]	0.766
GUUCCGUUGGCGUAAUGGUAACGCGUCUCCUUCCUAAGGAGAAAUCUGCGGGUUCGAGUCCCGUACGGAACG [C31U G44A A45U]	0.893

Variant	yeast fitness
GUUCCGUUGGCGUAAUGGUAACGCGUCUCCUUCCUAAGGAGAAGACUCCGGGUUCGAGUCCCGUACCGAACG [C31U G48C G67C]	0.649
GUUCCGUUGGCGUAAUGGUAACGCGUCUCCCACCUAAGGUCAAGAAUGCGGAUUCGAGUCCCGUACGGAACG [U32A A40U G41C C46A G52A]	0.656
GUUCCGUUGGCGUAAUGGUAACGCGUCUCCCACUUAAGGAGAAGACUGCGGGUUCGAGUCUCGUACGGAACG [U32A C34U C61U]	0.54
GUUCCGUUGGCGUAAUGGUAACGCGUCUCCCACCUACGGAGAAGACUGCGGGUUCGAGUCCCGUACGGAACG [U32A A37C]	0.771
GUUCCGUUGGCGUAAUGGUAACGCGUCUCCCACCUAAGGUGAAGACUGCGGGUUCGAGUCCCGUACGGAACG [U32A A40U]	0.774
GUUCCGUUGGCGUAAUGGUAACGCGUCUCCCACCUAAGGCGAAGACUGCGGGUUCGAGUCCCGUACGGAACG [U32A A40C]	0.694
GUUCCGUUGGCGUAAUGGUAACGCGUCUCCUUCCUAAGGAGAAGACUGCGGGUUCGACUCACGUACGGUACG [C31U G58C C61A A69U]	0.505
GUUCCGUUGGCGUAAUGGUAACGCGUCUCCUUCCUAAGGAGAAGACUGCGGCUUCGAGUCCCGUUCGGAACG [C31U G52C A65U]	≤ 0.5
GUUCCGUUGGCGUAAUGGUAACGCGUCUCCUUCCUAAGGAGAAGACUGCAGGUUCGAGUCCCGUACGGAUCG [C31U G50A A70U]	0.677
GUUCCGUUGGCGUAAUGGUAACGCGUCUCCUUCCUAAGGAGAACACUGCGGGUUCGAGUCCCGUCCGGAACG [C31U G44C A65C]	0.594
GUUCCGUUGGCGUAAUGGUAACGCGUCUCCCACCUAAGGAGUAGACUGCGGGUUCGAGUCCCGUACGGAACG [U32A A42U]	0.861
GUUCCGUUGGCGUAAUGGUAACGCGUCUCCUUCCUAAGGAGAAGACUACGGGUUCGAGUCUCGUCCGGAACG [C31U G48A C61U A65C]	≤ 0.5
GUUCCGUUGGCGUAAUGGUAACGCGUCUCCCACCUAAGGAGAAGUCUGCGGGUUCGAGUCCCGUACGGAACG [U32A A45U]	0.789
GUUCCGUUGGCGUAAUGGUAACGCGUCUCCCACCUAAGGAGAAGACUGCGGGUUCGAGUCCCGUACGGCACG [U32A A69C]	0.882
GUUCCGUUGGCGUAAUGGUAACGCGUCUCCCACCUAAGGAGAAGACUGCGGGUUCGAGUCCCGUACGGUACG [U32A A69U]	0.958
GUUCCGUUGGCGUAAUGGUAACGCGUCUCCCACCUAAGGAGAAGACUGCGGGUUCGAGUCCCGUACGGAACG [U32A]	0.742
GUUCCGUUGGCGUAAUGGUAACGCGUCUCCCACCUAAGGCGAAGACUGCGGGUUCGACUCCCAUACGGAACG [U32A A40C G58C G63A]	≤ 0.5
GUUCCGUUGGCGUAAUGGUAACGCGUCUCCUUCCUAAGGAGAAGACUGCGGGUUCGAGUCCCGUACGAAACG [C31U G68A]	0.883
